# Experimental data collected from several papers.
# pEC50, pIC50, pKi: −log10 of the molar value.
# HLA class I histocompatibility antigen, A alpha chain: HLA class I histocompatibility antigen, A alpha chain (Homo sapiens, UniProt P04439)
# BACE1: Beta-secretase 1 (BACE1, Homo sapiens, UniProt P56817)
Structure (SMILES),target,test,measurement,value
CCCC[C@H](NC(C)=O)C(=O)N[C@H]1CC(=O)NCCCC[C@@H](C(=O)N2CCC[C@@H]2C(=O)N[C@@H](C(=O)N2CCC[C@@H]2C(N)=O)C(C)C)NC(=O)[C@H](Cc2c[nH]c3ccccc23)NC(=O)[C@H](CCCNC(=N)N)NC(=O)[C@@H](Cc2ccccc2)NC(=O)[C@@H]2CCCN2C1=O,"Melanocortin receptor 3 (MC3R, Homo sapiens, UniProt P41968)","cAMP, agonist",pEC50,< 6.00
CSCC[C@H](NC(=O)[C@@H](N)CCCNC(=N)N)C(=O)N[C@@H](Cc1ccccc1)C(=O)NCC(=O)N1CCC[C@H]1C(=O)N[C@H](C(=O)N[C@@H](CCC(N)=O)C(=O)N[C@H](C(=O)N[C@@H](Cc1ccc(O)cc1)C(=O)O)[C@@H](C)O)C(C)C,"HLA class I histocompatibility antigen, A alpha chain",cell-free assay,pIC50,7.35
COc1cc2c(cc1OC)CN(CCc1ccc(NC(=O)c3cccc4c(=O)c5cccc(OC)c5[nH]c34)cc1)CC2,"D(2) dopamine receptor (DRD2, Homo sapiens, UniProt P14416)",cell-free assay,pKi,6.03
C=CCOc1ccc(C(=O)/C=C/c2cccc(F)c2)c(OS(=O)(=O)c2ccc(F)cc2)c1I,BACE1,"enzyme activity, inhibitor, fluorescence",pIC50,4.56
CSCC[C@H](NC(=O)[C@@H](N)CCCCN)C(=O)N[C@@H](Cc1c[nH]c2ccccc12)C(=O)NCC(=O)N[C@@H](CCCCN)C(=O)N1CCC[C@H]1C(=O)N[C@@H](CCSC)C(=O)N[C@H](C(=O)N[C@@H](Cc1ccccc1)C(=O)O)[C@@H](C)O,"HLA class I histocompatibility antigen, A alpha chain",cell-free assay,pIC50,6.67
CCOC(=O)c1ccc(OC(=O)CCCCCN=C(N)N)cc1,"Transmembrane protease serine 6 (Homo sapiens, UniProt Q8IU80)","enzyme activity, inhibitor",pIC50,6.39
C=CCOc1ccc(C(=O)/C=C/c2ccc(OC)cc2)c(OS(=O)(=O)c2ccccc2[N+](=O)[O-])c1I,BACE1,"enzyme activity, inhibitor, fluorescence",pIC50,4.62
COc1cc(C(F)(F)F)c(OC)cc1C1CCCNC1 (stereo not shown),"5-hydroxytryptamine receptor 2C (Htr2c, Mus musculus, UniProt P34968)","G protein activation, agonist, BRET",pEC50,7.51
CC[C@H](C)[C@H](NC(=O)[C@@H](N)CCCNC(=N)N)C(=O)N[C@@H](Cc1ccc(O)cc1)C(=O)NCC(=O)N1CCC[C@H]1C(=O)N1CCC[C@H]1C(=O)N[C@@H](Cc1c[nH]cn1)C(=O)N[C@@H](CCC(N)=O)C(=O)N[C@@H](Cc1ccccc1)C(=O)O,"HLA class I histocompatibility antigen, A alpha chain",cell-free assay,pIC50,6.42
C=CCOc1ccc(C(=O)/C=C/c2ccc(OC)cc2)c(OS(=O)(=O)c2ccc(OC)cc2)c1I,BACE1,"enzyme activity, inhibitor, fluorescence",pIC50,4.74
